In ChEMBL document CHEMBL1134599, “Design and synthesis of [(2,3-dichlorophenyl)piperazin-1-yl]alkylfluorenylcarboxamides as novel ligands selective for the dopamine D3 receptor subtype” (J Med Chem, 2001) one finds Ki data, which are given here for 39 compounds.

One test deals with T1, D(4) dopamine receptor (Homo sapiens, UniProt P21917).
T1 sequence (P21917 whole entry): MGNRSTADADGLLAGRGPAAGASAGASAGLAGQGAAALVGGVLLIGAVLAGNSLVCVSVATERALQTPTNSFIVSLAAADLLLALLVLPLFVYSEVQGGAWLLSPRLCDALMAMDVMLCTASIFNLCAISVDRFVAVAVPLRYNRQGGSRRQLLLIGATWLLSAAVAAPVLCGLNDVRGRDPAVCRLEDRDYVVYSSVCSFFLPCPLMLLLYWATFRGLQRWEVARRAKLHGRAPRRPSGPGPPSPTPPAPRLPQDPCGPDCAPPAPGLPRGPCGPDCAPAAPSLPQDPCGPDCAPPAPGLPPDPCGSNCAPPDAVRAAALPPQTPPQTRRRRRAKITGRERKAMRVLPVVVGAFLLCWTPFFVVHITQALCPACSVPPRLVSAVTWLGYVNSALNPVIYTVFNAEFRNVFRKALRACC
Description: Binding affinity at human dopamine receptor D4. A digest of the protocol:
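Membranes from CHO cells expressing cloned human D4 receptor, prepared in HEPES buffer with protease inhibitors. Compounds tested at 0.1 nM–10 µM in duplicate with 0.1 nM [3H]YM-09151-2 and 40 µg protein, in 50 mM Tris pH 7.4 with 120 mM NaCl. Incubated 2 h at room temperature, then filtered and counted by scintillation. Nonspecific binding defined with 10 µM spiperone. Ki from IC50 by Cheng-Prusoff. 2–3 independent experiments.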

In another test the target is D(2) dopamine receptor (Homo sapiens, UniProt P14416). Description: Binding affinity at human dopamine receptor D2. A digest of the protocol: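 Membranes from CHO cells expressing cloned D2 receptor (labelled primate in methods). Compounds tested at 0.1 nM–10 µM in duplicate with 0.1 nM [3H]YM-09151-2 and 40 µg membrane protein. Buffer was 50 mM Tris pH 7.4 with 120 mM NaCl, bacitracin and aprotinin. Incubated 2 h at room temperature, then filtered on PEI-treated GF/C. Nonspecific binding defined with 10 µM spiperone. IC50 converted to Ki by Cheng-Prusoff. 2–3 independent experiments.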

In a further test the target is D(3) dopamine receptor (Homo sapiens, UniProt P35462). Description: Binding affinity at dopamine receptor D3.
Test [1] in a line: Binding affinity at human dopamine receptor D2.

SMILES strings stand for the structures.

Sequence of D(3) dopamine receptor (P35462 whole entry): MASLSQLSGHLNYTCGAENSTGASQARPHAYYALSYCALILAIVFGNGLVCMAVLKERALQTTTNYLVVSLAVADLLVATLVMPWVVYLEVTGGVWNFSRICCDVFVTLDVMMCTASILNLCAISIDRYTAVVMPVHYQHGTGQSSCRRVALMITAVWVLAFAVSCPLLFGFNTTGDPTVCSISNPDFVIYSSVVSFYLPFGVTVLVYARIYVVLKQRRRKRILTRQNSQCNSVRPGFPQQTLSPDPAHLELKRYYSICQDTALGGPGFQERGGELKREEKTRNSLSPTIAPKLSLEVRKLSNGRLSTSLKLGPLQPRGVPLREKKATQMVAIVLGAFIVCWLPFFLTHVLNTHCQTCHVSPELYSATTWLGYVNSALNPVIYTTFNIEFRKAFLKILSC
Sequence of D(2) dopamine receptor (P14416 whole entry): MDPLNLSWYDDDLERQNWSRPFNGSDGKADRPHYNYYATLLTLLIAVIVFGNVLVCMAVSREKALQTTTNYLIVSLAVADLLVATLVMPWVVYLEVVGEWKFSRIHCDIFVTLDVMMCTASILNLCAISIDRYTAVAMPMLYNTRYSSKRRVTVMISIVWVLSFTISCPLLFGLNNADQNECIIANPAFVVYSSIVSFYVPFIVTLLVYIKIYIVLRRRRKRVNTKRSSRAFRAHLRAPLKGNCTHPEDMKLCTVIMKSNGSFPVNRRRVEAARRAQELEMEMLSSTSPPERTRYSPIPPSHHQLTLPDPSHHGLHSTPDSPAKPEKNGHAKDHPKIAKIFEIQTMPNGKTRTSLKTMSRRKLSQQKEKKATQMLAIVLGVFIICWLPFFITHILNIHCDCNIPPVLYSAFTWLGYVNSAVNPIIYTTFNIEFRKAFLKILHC

Turning to `O=C(NCCCN1CCN(c2ccccc2)CC1)c1ccc2c(c1)Cc1ccccc1-2`, the Ki on D(4) dopamine receptor worked out at 679 nM; at D(2) dopamine receptor, 825 nM; on D(3) dopamine receptor, 1460 nM.

For the compound `O=C1c2ccccc2C(=O)N1CCCCCN1CCN(c2cccc(Cl)c2Cl)CC1`, the results for the Ki at D(4) dopamine receptor, at D(2) dopamine receptor and at D(3) dopamine receptor were 105 nM, 11 nM and 7.8 nM, respectively.

`C[C@@H]1CN(CCCn2c3ccccc3c3cc(N)ccc32)C[C@H](C)N1` returned a Ki at D(3) dopamine receptor above 8000 nM.

`Fc1ccc(C(OC2CC3CCC(C2)N3Cc2ccc(Cl)c(Cl)c2)c2ccc(F)cc2)cc1` (stereo not given): the Ki amounted to 349 nM on D(4) dopamine receptor, 625 nM on D(2) dopamine receptor and 277 nM at D(3) dopamine receptor.

In the case of `Clc1cccc(C(OC2CC3CCC(C2)N3CCCc2ccccc2)c2ccccc2)c1` (stereo not given), the values for the Ki on D(4) dopamine receptor, at D(2) dopamine receptor and on D(3) dopamine receptor were 222 nM, 59 nM and 72.7 nM, respectively.

`C[C@@H]1CN(CCCN(c2ccccc2)c2ccccc2)C[C@H](C)N1CCCc1ccccc1` registered a Ki at D(3) dopamine receptor above 5000 nM.

As to `Fc1ccc(C(OCCOC2CC3CCC(C2)N3)c2ccc(F)cc2)cc1` (stereo not given), the results for the Ki on D(4) dopamine receptor, at D(2) dopamine receptor and at D(3) dopamine receptor were above 4000 nM, 1120 nM and 2520 nM, respectively.

`O=C(NCCCN1CCN(c2cccc(Cl)c2Cl)CC1)c1ccc2c(c1)Cc1ccccc1-2`: the Ki is 350 nM on D(4) dopamine receptor, 2570 nM at D(2) dopamine receptor and 110 nM at D(3) dopamine receptor.

On to `Fc1ccc(C(OC2CC3CCC(C2)N3Cc2ccccc2)c2ccc(F)cc2)cc1` (stereo not given), for which the Ki was determined as 640 nM on D(4) dopamine receptor, 132 nM at D(2) dopamine receptor and 63.3 nM on D(3) dopamine receptor.

On to `O=C(NCCCCN1CCN(c2cccc(Cl)c2Cl)CC1)C1c2ccccc2-c2ccccc21`, for which the Ki on D(4) dopamine receptor is 391 nM; at D(2) dopamine receptor it was 10 nM; at D(3) dopamine receptor it was 19 nM.

For `Fc1ccc(C(O[C@H]2C[C@H]3CC[C@@H](C2)N3CCCCc2ccccc2)c2ccc(F)cc2)cc1`, the Ki on D(4) dopamine receptor was found to be 68.1 nM; on D(2) dopamine receptor, 81.3 nM; at D(3) dopamine receptor it was 13.8 nM.

On D(3) dopamine receptor, `C=CCN1C2CCC1CC(OC(c1ccc(F)cc1)c1ccc(F)cc1)C2` (stereo not given) showed a Ki of 130 nM.

Take `c1ccc(N2CCN(CCCn3c4ccccc4c4ccccc43)CC2)cc1`: on D(3) dopamine receptor, the affinity corresponds to a Ki of 2420 nM.

As to `OC1CCc2c(c3ccccc3n2CCCN2CCN(c3ccccc3)CC2)C1` (stereo not given), the Ki at D(4) dopamine receptor is above 4000 nM; at D(2) dopamine receptor, 180 nM; at D(3) dopamine receptor, 4010 nM.

`CCN(CC)CCOCCOC1(c2ccccc2)CCCC1` showed a Ki on D(3) dopamine receptor of 6100 nM.

Turning to `C[C@@H]1CN(CCCn2c3ccccc3c3ccccc32)C[C@H](C)N1CCCc1ccccc1`, the Ki on D(3) dopamine receptor is above 4000 nM.

As for `Fc1ccc(C(OCCN2C3CCC2CC(OC(c2ccc(F)cc2)c2ccc(F)cc2)C3)c2ccc(F)cc2)cc1` (stereo not given), the Ki on D(4) dopamine receptor turned out to be 868 nM; at D(2) dopamine receptor it was 927 nM; on D(3) dopamine receptor, 214 nM.

With `O=C(NCCCN1CCN(c2ccccc2)CC1)c1cccc2c1Cc1ccccc1-2`, the Ki at D(4) dopamine receptor was 791 nM; at D(2) dopamine receptor, 473 nM; on D(3) dopamine receptor, 430 nM.

For the compound `O=C(NCCCCN1CCN(c2cccc(Cl)c2Cl)CC1)c1ccc2c(c1)-c1ccccc1C2`, the Ki at D(4) dopamine receptor was above 5000 nM; on D(2) dopamine receptor, 217 nM; on D(3) dopamine receptor, 1.4 nM.

On to `C[C@@H]1CN(CCCN(c2ccccc2)c2ccccc2)C[C@H](C)N1`, for which, at D(3) dopamine receptor, the Ki was above 8000 nM.

Take `Fc1ccc(C(OC2CC3CCC(C2)N3Cc2cc3ccccc3[nH]2)c2ccc(F)cc2)cc1` (stereo not given): the Ki at D(4) dopamine receptor came to 172 nM; at D(2) dopamine receptor, 218 nM; at D(3) dopamine receptor, 53.2 nM.

On to `CN1C2CCC1CC(OC(c1ccccc1)c1ccc(Cl)cc1)C2` (stereo not given), for which the Ki at D(4) dopamine receptor was found to be 1000 nM; on D(2) dopamine receptor, 1740 nM; on D(3) dopamine receptor, 5380 nM.

Take `O=C(NCCCN1CCN(c2ccccc2)CC1)C1c2ccccc2-c2ccccc21`: the values for the Ki at D(4) dopamine receptor, at D(2) dopamine receptor and on D(3) dopamine receptor were 2170 nM, 606 nM and 340 nM, respectively.

In turn, `Clc1ccccc1N1CCN(CCCn2c3ccccc3c3ccccc32)CC1` showed a Ki on D(3) dopamine receptor above 4000 nM.

`O=C(NCC1c2ccccc2-c2ccccc21)C1CCNCC1` came in with a Ki at D(3) dopamine receptor above 8000 nM.

As for `O=C1c2ccccc2C(=O)N1CCCCN1CCN(c2cccc(Cl)c2Cl)CC1`, the Ki on D(4) dopamine receptor was found to be 368 nM; on D(2) dopamine receptor it was 120 nM; at D(3) dopamine receptor, 4.1 nM.

As to `O=C(NCCCCN1CCN(c2cccc(Cl)c2Cl)CC1)c1cccc2c1-c1ccccc1C2=O`, the values for the inhibitory constant (Ki) on D(4) dopamine receptor, on D(2) dopamine receptor and at D(3) dopamine receptor were 1850 nM, 89 nM and 1.4 nM, respectively.

On to `O=C(NCCCCCN1CCN(c2cccc(Cl)c2Cl)CC1)c1cccc2c1-c1ccccc1C2=O`, for which the results for the Ki on D(4) dopamine receptor, on D(2) dopamine receptor and on D(3) dopamine receptor were 530 nM, 5 nM and 28 nM, respectively.

Regarding `O=C(NCCCN1CCN(c2cccc(Cl)c2Cl)CC1)c1cccc2c1Cc1ccccc1-2`, the Ki was 326 nM on D(4) dopamine receptor, 1680 nM at D(2) dopamine receptor and 170 nM on D(3) dopamine receptor.

For `O=C(NCCCN1CCN(c2ccccc2)CC1)c1cccc2c1-c1ccccc1C2=O`, the Ki on D(4) dopamine receptor came out at 1380 nM; on D(2) dopamine receptor, 777 nM; at D(3) dopamine receptor it was 430 nM.

Consider `C[C@@H]1CN(CCCn2c3ccc(Br)cc3c3cc(Br)cc(Br)c32)C[C@@H](C)N1`, for which, on D(3) dopamine receptor, the Ki was above 8000 nM.

In the case of `O=C(NCCCN1CCN(c2cccc(Cl)c2Cl)CC1)C1c2ccccc2-c2ccccc21`, the Ki was 1140 nM at D(4) dopamine receptor, 414 nM on D(2) dopamine receptor and 24 nM on D(3) dopamine receptor.

`CN1[C@@H]2CC[C@H]1C[C@@H](OC(c1ccc(Cl)cc1)c1ccc(Cl)cc1)C2`: affinity on D(3) dopamine receptor was put at a Ki of 220 nM.

Regarding `CN1C2CCC1CC(OC1c3ccccc3Cc3ccccc31)C2` (stereo not given), the Ki at D(4) dopamine receptor came to 541 nM; on D(2) dopamine receptor, 672 nM; on D(3) dopamine receptor, 193 nM.

On D(3) dopamine receptor, `CN1C2CCC1CC(OC(c1ccc(F)cc1)c1ccc(F)cc1)C2` (stereo not given) [DIFLUOROBENZTROPINE] displayed a Ki of 145 nM.

As for `C[C@@H]1CN(CCCn2c3ccccc3c3ccccc32)C[C@H](C)N1C`, the Ki at D(3) dopamine receptor was above 8000 nM.

Turning to `O=C(NCCCN1CCN(c2cccc(Cl)c2Cl)CC1)c1cccc2c1-c1ccccc1C2=O`, the values for the Ki on D(4) dopamine receptor, on D(2) dopamine receptor and on D(3) dopamine receptor were 3990 nM, 512 nM and 36 nM, respectively.

As to `Fc1ccc(C(OC2CC3CCC(C2)N3Cc2cccc3ccccc23)c2ccc(F)cc2)cc1` (stereo not given), the Ki on D(4) dopamine receptor came to 120 nM; on D(2) dopamine receptor it was 379 nM; at D(3) dopamine receptor, 112 nM.

As for `O=C(NCCCCN1CCN(c2cccc(Cl)c2Cl)CC1)c1ccc2c(c1)-c1ccccc1-2`, the inhibition constant Ki in test [1] is […]; on D(4) dopamine receptor it was above 5000 nM.

The term Ki denotes a measure of affinity in units of concentration, obtained from inhibition or displacement. A high value points to weaker binding.
